Assay results published in ChEMBL document CHEMBL1828548, “Synthesis and pharmacological evaluations of novel 2H-benzo[b][1,4]oxazin-3(4H)-one derivatives as a new class of anti-cancer agents” (2011).

Tests used:
Format in all cases: functional
A549 [1] = test: Cytotoxicity against human A549 cells assessed as cell viability at 1 uM after 3 days by colorimetric MTT assay; conditions: A549, 72 h, read-out: Activity
In short: (§1)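 A549 and DLD-1 cells from ATCC, grown as recommended, were seeded at 5000 cells/well the day before dosing. They were exposed for 3 days in medium with 5% FBS to compound diluted from 20 mM DMSO stocks (final up to 20 µM, 0.1% v/v DMSO). Cells then received 0.5 mg/mL MTT for 4 h, formazan was dissolved in 10% SDS/10 mM HCl, and A595 was read. Viability is % of 0.1% DMSO control; two experiments, triplicate points.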

DLD-1 [2] = test: Cytotoxicity against human DLD1 cells assessed as cell viability at 1 uM after 3 days by colorimetric MTT assay; conditions: DLD-1, 72 h, read-out: Activity; in short: as §1
MV4-11 [3] = test: Cytotoxicity against human MV4-11 cells assessed as cell viability at 1 uM after 3 days by colorimetric MTT assay; conditions: MV4-11, 72 h, read-out: Activity
In short: (§2)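 MV4-11 leukemia cells from ATCC, grown as recommended, were plated at 40,000 cells/well immediately before treatment. They were cultured 3 days in 5% FBS medium with compound from 20 mM DMSO stocks diluted in RPMI (final ≤20 µM, 0.1% v/v DMSO). MTT (0.5 mg/mL, 4 h) was followed by SDS/HCl solubilization and absorbance at 595 nm. Percent viability is relative to DMSO-treated controls; run twice in triplicate.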

MV4-11 [4] = test: Cytotoxicity against human MV4-11 cells assessed as cell viability at 10 uM after 3 days by colorimetric MTT assay; conditions: MV4-11, 72 h, read-out: Activity; in short: as §2
DLD-1 [5] = test: Cytotoxicity against human DLD1 cells assessed as cell viability at 10 uM after 3 days by colorimetric MTT assay; conditions: DLD-1, 72 h, read-out: Activity; in short: as §1
A549 [6] = test: Cytotoxicity against human A549 cells assessed as cell viability at 10 uM after 3 days by colorimetric MTT assay; conditions: A549, 72 h, read-out: Activity; in short: as §1
A549 [7] = test: Cytotoxicity against human A549 cells assessed as cell viability at 20 uM after 3 days by colorimetric MTT assay; conditions: A549, 72 h, read-out: Activity; in short: as §1
DLD-1 [8] = test: Cytotoxicity against human DLD1 cells assessed as cell viability at 20 uM after 3 days by colorimetric MTT assay; conditions: DLD-1, 72 h, read-out: Activity; in short: as §1
MV4-11 [9] = test: Cytotoxicity against human MV4-11 cells assessed as cell viability at 20 uM after 3 days by colorimetric MTT assay; conditions: MV4-11, 72 h, read-out: Activity; in short: as §2

Structure (SMILES) | viability at 1 µM (A549 [1]) [%] | viability at 1 µM (DLD-1 [2]) [%] | viability at 1 µM (MV4-11 [3]) [%] | viability at 10 µM (MV4-11 [4]) [%] | viability at 10 µM (DLD-1 [5]) [%] | viability at 10 µM (A549 [6]) [%] | viability at 20 µM (A549 [7]) [%] | viability at 20 µM (DLD-1 [8]) [%] | viability at 20 µM (MV4-11 [9]) [%]
C#Cc1cccc(Nc2ncnc3cc(OCCOC)c(OCCOC)cc23)c1 [ERLOTINIB] | 83 | 85.7 | 98.3 | 16.8 | 55.4 | 68.5 |  |  | 
CCN(CC)CCNC(=O)c1c(C)[nH]c(/C=C2\C(=O)Nc3ccc(F)cc32)c1C [SUNITINIB] | 102 | 92.9 | 1.4 | 0.5 | 52.7 | 37.4 |  |  | 
O=C1COc2ccc(-c3nn(-c4ccccc4)cc3-c3ccccc3)cc2N1 | 92.2 | 77 | 117 |  |  |  | 59.7 | 47.7 | 97.9
COc1ccc(-c2nc(-c3ccccc3)c(-c3ccc4c(c3)NC(=O)CO4)[nH]2)cc1 | 101 | 96 | 108 |  |  |  | 38.1 | 19.1 | 1.2
O=C1COc2ccc(-c3nn(-c4ccc(F)cc4)cc3-c3ccccc3)cc2N1 | 78.2 | 64.4 | 107 |  |  |  | 56.4 | 45.2 | 92.6
Cc1ccc(NC(=O)c2ccc(CN3CCN(C)CC3)cc2)cc1Nc1nccc(-c2cccnc2)n1 [IMATINIB] | 108 | 89.9 | 105 | 82 | 91.5 | 98.6 |  |  | 
O=C1COc2ccc(-c3[nH]c(-c4ccccc4)nc3-c3ccccc3)cc2N1 | 95.6 | 98.2 | 105 |  |  |  | 58.5 | 47.3 | 7.6
O=C1COc2ccc(-c3nn(-c4ccc(Br)cc4)cc3-c3ccccc3)cc2N1 | 81.5 | 66.4 | 108 |  |  |  | 58.8 | 54.2 | 91.5
CNC(=O)c1cc(Oc2ccc(NC(=O)Nc3ccc(Cl)c(C(F)(F)F)c3)cc2)ccn1 [SORAFENIB] | 103 | 93.4 | 1.6 | 0.7 | 28 | 28.6 |  |  | 
O=C1COc2ccc(-c3nn(-c4cc(Cl)cc(Cl)c4)cc3-c3ccccc3)cc2N1 | 93.1 | 90.3 | 105 |  |  |  | 70.2 | 52.2 | 50.5
O=C1COc2ccc(-c3nn(-c4ccc(Cl)cc4)cc3-c3ccccc3)cc2N1 | 84.4 | 61.9 | 108 |  |  |  | 52.4 | 47.1 | 91.9
COc1cc2ncnc(Nc3ccc(F)c(Cl)c3)c2cc1OCCCN1CCOCC1 [GEFITINIB] | 84.4 | 87 | 92.4 | 7 | 65.7 | 61.5 |  |  | 
COc1ccc(-n2cc(-c3ccccc3)c(-c3ccc4c(c3)NC(=O)CO4)n2)cc1 | 95.6 | 92.2 | 106 |  |  |  | 42.6 | 35.6 | 59.9
O=C1COc2ccc(-c3[nH]c(-c4c[nH]c5ncccc45)nc3-c3ccccc3)cc2N1 | 100 | 97.7 | 111 |  |  |  | 86.8 | 53.5 | 8.9
O=C1COc2ccc(-c3[nH]c(-c4ccc(F)cc4)nc3-c3ccccc3)cc2N1 | 97.1 | 94.8 | 108 |  |  |  | 37.5 | 29.5 | 1.1
COc1cc2/c(=N/c3ccc(Br)cc3F)nc[nH]c2cc1OCC1CCN(C)CC1 [VANDETANIB] | 88.7 | 88.6 | 84.1 | 1.6 | 37.9 | 41.7 |  |  | 
Cc1ccccc1-n1cc(-c2ccccc2)c(-c2ccc3c(c2)NC(=O)CO3)n1 | 94.8 | 92.2 | 99.4 |  |  |  | 85.3 | 62.9 | 54.2
O=C1COc2ccc(-c3[nH]c(-c4ccc(Cl)cc4Cl)nc3-c3ccccc3)cc2N1 | 97.4 | 97.8 | 109 |  |  |  | 68.3 | 61.9 | 41.1
O=C1COc2ccc(-c3[nH]c(-c4ccc(C(F)(F)F)cc4)nc3-c3ccccc3)cc2N1 | 103 | 95 | 111 |  |  |  | 21.7 | 12.1 | 0.6
